The target in assay [1] is T1, Phosphodiesterase 4 (Homo sapiens, UniProt P27815+Q08499+Q07343+Q08493). The experiment in a line: In vitro inhibition of PDE-IV isolated from guinea pig ventricle at 10 uM. The format is protein assay. The following applies: Cavia porcellus, target entry is the homologue from another species.
Assay [2] addresses T2, Phosphodiesterase 3 (Homo sapiens, UniProt Q14432+Q13370). The assay can be described thus: Percentage inhibition against PDE-III (phosphodiesterase III) in guinea pig ventricle at 10 uM. In kind it is protein assay. Particulars: Cavia porcellus, target entry is the homologue from another species.
In assay [3] the target is T1, Phosphodiesterase 4. The experiment in a line: In vitro inhibition of PDE-IV isolated from guinea pig ventricle. In kind it is protein assay, Cavia porcellus. The following applies: target entry is the homologue from another species. The essentials:
(§1)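 PDE III and PDE IV were each prepared from guinea pig ventricle by anion-exchange chromatography. Activity was measured by the boronate column method with 1 μM cAMP as substrate.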

Assay [4] relates to cGMP-specific 3',5'-cyclic phosphodiesterase (Sus scrofa). The assay can be described thus: In vitro inhibition of PDE-V isolated from porcine pulmonary artery at 100 uM.
Assay [5] has as its target T2, Phosphodiesterase 3. The assay can be described thus: Effective dose against PDE-III for increase in contractility following administration to anaesthetised dogs. The following applies: Canis lupus familiaris; target entry is the homologue from another species.
The target of assay [6] is T2, Phosphodiesterase 3. The experiment in a line: Inhibition of PDE 3 (phosphodiesterase III) from guinea pig ventricle. In kind it is protein assay, Cavia porcellus. The following applies: target entry is the homologue from another species. The essentials:
as §1

Assay [7] addresses T2, Phosphodiesterase 3. The assay can be described thus: Relative positive inotropic activity (ED50) and PDE 3 inhibition (IC50). In kind it is protein assay. The following applies: Cavia porcellus.
In assay [8] the target is T1, Phosphodiesterase 4. The experiment in a line: In vitro inhibition of PDE-IV isolated from guinea pig ventricle; Not determined. In kind it is protein assay. The following applies: Cavia porcellus; target entry is the homologue from another species; concentration not given here. The essentials: as §1
For assay [9], the target named is cGMP-specific 3',5'-cyclic phosphodiesterase (Homo sapiens) (UniProt O76074). The assay can be described thus: In vitro inhibition of PDE-V isolated from porcine pulmonary artery at 10 uM. Particulars: Sus scrofa, target entry is the homologue from another species.
Assay [10] addresses T1, Phosphodiesterase 4. The assay can be described thus: In vitro inhibition of PDE-IV isolated from guinea pig ventricle at 100 uM. The format is protein assay. Particulars: Cavia porcellus, target entry is the homologue from another species.
The target of assay [11] is T2, Phosphodiesterase 3. The experiment in a line: Percent inhibition of PDE 3 (phosphodiesterase III) from guinea pig ventricle at 10 uM (or 100 uM). The following applies: Cavia porcellus, target entry is the homologue from another species. The format is protein assay.

For `CC(=O)Oc1ccccc1-c1nc2ccc[nH]c-2n1`, the figures for the inhibition against Phosphodiesterase 4 [1] and at Phosphodiesterase 3 [2] were 0% and 2%, respectively.

`CCCCOc1ccccc1-c1nc2ccc[nH]c-2n1`: the inhibition at Phosphodiesterase 3 [2] worked out at 0%. In addition, the half-inhibitory concentration (IC50) against Phosphodiesterase 4 [3] is 6 µM.

In turn, `ClCCCOc1ccccc1-c1nc2ccc[nH]c-2n1` showed an inhibition at Phosphodiesterase 3 [2] of 7%. Also, the IC50 on Phosphodiesterase 4 [3] amounted to 9 µM.

On to `CN(C)CCCOc1ccccc1-c1nc2ccc[nH]c-2n1`, for which the inhibition against Phosphodiesterase 4 [1] was determined as 7%; on Phosphodiesterase 3 [2], 8%; in assay [4] it was 47%.

`CCCOc1ccccc1-c1cn2cccnc2n1`: the inhibition came out at 16% on Phosphodiesterase 4 [1] and 2% on Phosphodiesterase 3 [2].

As to `c1c[nH]c2nc(-c3ccccc3OCC3CC3)nc-2c1`, the inhibition against Phosphodiesterase 3 [2] is 15%. The same compound came in with an IC50 against Phosphodiesterase 4 [3] of 37 µM.

On to `CCCOc1ccccc1-c1nc2ccc[nH]c-2n1`, for which the inhibition against Phosphodiesterase 3 [2] turned out to be 0%. Moreover, the 50% inhibitory concentration (IC50) on Phosphodiesterase 4 [3] stood at 11 µM.

As for `CCCNc1ccccc1-c1nc2ccc[nH]c-2n1`, the inhibition is 11% at Phosphodiesterase 4 [1] and 0% at Phosphodiesterase 3 [2].

On to `CCCSc1ccccc1-c1nc2ccc[nH]c-2n1`, for which the inhibition on Phosphodiesterase 4 [1] is 21%; against Phosphodiesterase 3 [2], 0%.

With `c1c[nH]c2nc(-c3ccccc3OC3CCCC3)nc-2c1`, at Phosphodiesterase 3 [2], the inhibition is 12%. On Phosphodiesterase 4 [3], the 50% inhibitory concentration (IC50) was 19 µM.

Regarding `CCCCCOc1ccccc1-c1nc2cc[nH]cc-2n1`, the inhibition at Phosphodiesterase 4 [1] turned out to be 50%; at Phosphodiesterase 3 [2], 20%.

With `CCCOc1ccccc1-c1nc2[nH]nnc2c(=O)[nH]1`, the inhibition is 13% against Phosphodiesterase 4 [1] and 14% against Phosphodiesterase 3 [2].

`OCCCOc1ccccc1-c1nc2ccc[nH]c-2n1`: the figures for the inhibition at Phosphodiesterase 4 [1] and against Phosphodiesterase 3 [2] were 30% and 0%, respectively.

Turning to `OCCOc1ccccc1-c1nc2ccc[nH]c-2n1`, the inhibition worked out at 14% against Phosphodiesterase 4 [1] and 2% at Phosphodiesterase 3 [2].

Turning to `CC(C)COc1ccccc1-c1nc2ccc[nH]c-2n1`, the concentration for half-maximal inhibition (IC50) against Phosphodiesterase 4 [3] is 3 µM.

As for `CC1(C)C(=O)Nc2ccc(C3=NNC(=O)CC3)cc21` [INDOLIDAN], the 50% effect level on Phosphodiesterase 3 [5] (ED50) was put at a dose of 0.007 mg/kg. The compound further showed an IC50 at Phosphodiesterase 3 [6] of 0.08 µM. Moreover, the Ratio at Phosphodiesterase 3 [7] is 0.01.

Turning to `COc1ccccc1-c1nc2ccc[nH]c-2n1`, the inhibition stood at 13% on Phosphodiesterase 3 [2] and 1% on Phosphodiesterase 4 [8].

With `CNCCCOc1ccccc1-c1nc2ccc[nH]c-2n1`, the inhibition stood at 12% in assay [9], 5% against Phosphodiesterase 4 [1] and 0% against Phosphodiesterase 3 [2].

As to `O=[N+]([O-])c1ccccc1-c1nc2ccc[nH]c-2n1`, the inhibition in [9] turned out to be 13%; on Phosphodiesterase 4 [1], 4%; against Phosphodiesterase 3 [2], 0%.

Consider `O=C1CCC(c2ccc(-n3ccnc3)cc2)=NN1`, for which, at Phosphodiesterase 3 [5], it took a dose of 0.05 mg/kg to reach the 50% effect level (ED50).

For the compound `CCCCCOc1ccccc1-c1nc2ccc[nH]c-2n1`, the inhibition at Phosphodiesterase 3 [2] stood at 0%. For the same compound, the IC50 at Phosphodiesterase 4 [3] is 6 µM.

`c1ccc(COc2ccccc2-c2nc3ccc[nH]c-3n2)cc1` returned an inhibition on Phosphodiesterase 3 [2] of 0%. Besides, the IC50 at Phosphodiesterase 4 [3] turned out to be 8 µM.

Regarding `CC(C)(C)Oc1ccccc1-c1nc2ccc[nH]c-2n1`, the results for the inhibition (in [9]; on Phosphodiesterase 4 [1]; against Phosphodiesterase 3 [2]) were 29%, 0% and 0%, respectively.

In the case of `COc1ccccc1-c1nc2cc[nH]cc-2n1`, the inhibition on Phosphodiesterase 4 [1] came out at 20%; on Phosphodiesterase 3 [2], 6%.

In the case of `COc1cc([S+](C)[O-])ccc1-c1nc2cnccc2[nH]1` (stereo not given) [ISOMAZOLE], the inhibition against Phosphodiesterase 4 [10] was 2%; against Phosphodiesterase 3 [11], 23%. In addition, the 50% effect level on Phosphodiesterase 3 [5] (ED50) was put at a dose of 0.03 mg/kg. The compound also returned a concentration for half-maximal inhibition (IC50) against Phosphodiesterase 3 [6] of 42 µM. Moreover, the Ratio at Phosphodiesterase 3 [7] amounted to 1.4.

As to `Cc1[nH]c(=O)c(C#N)cc1-c1ccncc1`, the ED50 on Phosphodiesterase 3 [5] is 0.037 mg/kg.

For `CCCCCCOc1ccccc1-c1nc2ccc[nH]c-2n1`, the inhibition at Phosphodiesterase 3 [2] was found to be 0%. The compound further gave an IC50 against Phosphodiesterase 4 [3] of 16 µM.

For `CCOc1ccccc1-c1nc2ccc[nH]c-2n1`, the inhibition against Phosphodiesterase 4 [1] stood at 23%; against Phosphodiesterase 3 [2] it was 15%.

As to `Oc1ccccc1-c1nc2ccc[nH]c-2n1`, the inhibition on Phosphodiesterase 4 [1] is 0%; against Phosphodiesterase 3 [2] it was 15%.

With `COc1cc([S+](C)[O-])ccc1-c1nc2cccnc2[nH]1` (stereo not given), at Phosphodiesterase 3 [5], the ED50 was 0.3 mg/kg. Moreover, the inhibition against Phosphodiesterase 3 [11] came out at 2%.

The values above are taken from ChEMBL document CHEMBL1126686 (J Med Chem, 1993).
